According to PMC2219267 (The Journal of General Physiology, 1996):

Key:
band 3 [1] = target: T1, band 3 (Homo sapiens, UniProt P02730); assay: 125I iodide influx into red blood cells; format: cell-based
T1 sequence (P02730 1-911): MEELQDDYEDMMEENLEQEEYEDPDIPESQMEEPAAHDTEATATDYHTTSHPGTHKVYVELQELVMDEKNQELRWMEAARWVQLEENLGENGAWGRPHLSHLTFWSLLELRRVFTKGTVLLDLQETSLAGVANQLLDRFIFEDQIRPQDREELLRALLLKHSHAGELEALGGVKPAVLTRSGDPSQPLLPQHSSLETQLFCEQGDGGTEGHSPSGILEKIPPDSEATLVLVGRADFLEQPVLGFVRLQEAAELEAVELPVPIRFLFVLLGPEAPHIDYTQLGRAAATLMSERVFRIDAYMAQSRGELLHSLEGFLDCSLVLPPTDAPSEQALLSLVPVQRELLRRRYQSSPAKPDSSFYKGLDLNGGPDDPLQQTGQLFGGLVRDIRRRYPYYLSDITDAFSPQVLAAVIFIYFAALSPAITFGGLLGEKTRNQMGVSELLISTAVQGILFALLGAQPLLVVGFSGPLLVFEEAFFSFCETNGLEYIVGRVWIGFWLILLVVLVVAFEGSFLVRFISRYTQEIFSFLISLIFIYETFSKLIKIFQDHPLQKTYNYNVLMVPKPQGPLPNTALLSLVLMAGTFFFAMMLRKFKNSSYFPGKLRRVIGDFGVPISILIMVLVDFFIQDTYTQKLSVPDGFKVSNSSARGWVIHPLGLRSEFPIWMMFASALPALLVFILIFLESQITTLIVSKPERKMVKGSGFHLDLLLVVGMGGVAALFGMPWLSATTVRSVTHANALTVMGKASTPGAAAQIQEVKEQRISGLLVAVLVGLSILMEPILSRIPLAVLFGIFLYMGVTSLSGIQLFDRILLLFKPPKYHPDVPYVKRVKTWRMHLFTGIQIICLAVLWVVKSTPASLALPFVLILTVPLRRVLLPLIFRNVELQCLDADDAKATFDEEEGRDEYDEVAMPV
Outline: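 Heparinised human blood was washed three times in 150 KH (150 mM KCl, 24 mM sucrose, 20 mM Hepes, pH 7.2 at 0°C), with white cells aspirated, then held at 50% hematocrit. DIDS-treated cells received a 2 mM DIDS stock. Media mixed sucrose, KCl and KI with 5 mM buffer. Above pHo 11, cells were nystatin-loaded to 300 mM Cl-, and CAPS-buffered media were used.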

band 3 [2] = target: T1, band 3; conditions: cited from earlier work

I- influx as % of Cl- efflux (band 3 [1]; no citrate, [Clo] 0.28 mM, [Io] 2.2 mM, 0°C): less than 6%
half-saturation concentration for Io activation of I- influx (band 3 [1]; pH 10.6, 1.65 mM [Clo]): 26.4 ± 1.8 mM
I- influx as % of Cl- efflux (band 3 [1]; pH 11.5, 53 mM [Io], 16.5 mM [Clo]): 16%
I- influx as % of Cl- efflux (band 3 [1]; pHo 10.6, 1.65 mM [Clo], up to 15 mM [Io]): less than 10%
Compound: [I-].[K+] [iodide, potassium iodide]
transport rate relative to Cl- (band 3 [2]; 0°C, pH 7.4, ref Dalmark and Wieth, 1972): 260 times slower
1/R, ratio of dissociation constants alkaline/neutral state (band 3 [2]; ref Bjerrum (1992)): 35.8
R = K++I/K+I, ratio of I- dissociation constants for neutral and alkaline forms (band 3 [2]; ref Bjerrum (1992)): 0.0279
